Source: PMC7383892 (Epilepsia, 2020)
Entries after “also recorded” stand apart in the source; their conditions may differ. Like-named read-outs stand apart in the source and are kept apart here. Marks after values point to notes of the source that are not given here.

Legend:
photosensitive epilepsy = settings: cited from earlier work
Lennox–Gastaut syndrome = settings: stable dosages over a 3-year period; cited from earlier work
BZD site of GABAARs = settings: cited from earlier work
[1] = target: human recombinant GABAA receptor α3β2γ2 (Homo sapiens, UniProt P18507+P34903); assay: Two-electrode voltage clamp in Xenopus oocytes, α3β2γ2; assay type: cell-based; settings: for Function relative efficacy, normalized toward chlordiazepoxide (10 µmol/L): Padsevonil 10 µmol/L, GABA EC20, TEVC, α3β2γ2
human recombinant GABAA receptor α3β2γ2, sequence (P34903 29-492): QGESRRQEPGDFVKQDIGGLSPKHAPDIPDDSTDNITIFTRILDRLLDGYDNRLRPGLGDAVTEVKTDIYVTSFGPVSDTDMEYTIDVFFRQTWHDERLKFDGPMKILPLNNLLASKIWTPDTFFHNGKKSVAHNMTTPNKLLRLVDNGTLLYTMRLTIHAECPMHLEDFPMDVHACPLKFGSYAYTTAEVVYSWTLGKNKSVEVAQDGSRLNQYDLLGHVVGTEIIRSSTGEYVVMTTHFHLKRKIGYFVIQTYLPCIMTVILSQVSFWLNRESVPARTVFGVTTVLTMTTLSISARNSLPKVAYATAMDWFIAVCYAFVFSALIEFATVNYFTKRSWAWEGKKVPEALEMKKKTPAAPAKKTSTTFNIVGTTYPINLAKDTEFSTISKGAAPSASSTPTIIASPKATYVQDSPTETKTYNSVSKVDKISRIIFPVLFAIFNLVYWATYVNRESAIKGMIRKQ
human recombinant GABAA receptor α3β2γ2, sequence (P47870 25-512 partner limits assumed): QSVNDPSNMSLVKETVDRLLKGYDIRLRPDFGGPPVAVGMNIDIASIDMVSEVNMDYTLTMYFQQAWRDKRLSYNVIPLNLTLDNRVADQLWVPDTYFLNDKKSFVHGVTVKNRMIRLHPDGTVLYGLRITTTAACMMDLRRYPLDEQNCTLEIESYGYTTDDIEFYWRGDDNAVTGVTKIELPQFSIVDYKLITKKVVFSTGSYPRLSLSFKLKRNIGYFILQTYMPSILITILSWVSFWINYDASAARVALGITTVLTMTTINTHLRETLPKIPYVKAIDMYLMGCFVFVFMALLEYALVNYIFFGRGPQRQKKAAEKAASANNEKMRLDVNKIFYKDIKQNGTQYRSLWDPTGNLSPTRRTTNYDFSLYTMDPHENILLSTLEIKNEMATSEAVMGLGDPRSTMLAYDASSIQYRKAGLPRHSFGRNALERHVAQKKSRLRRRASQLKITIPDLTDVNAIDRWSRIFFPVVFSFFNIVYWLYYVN
human recombinant GABAA receptor α3β2γ2, sequence (P18507 40-475): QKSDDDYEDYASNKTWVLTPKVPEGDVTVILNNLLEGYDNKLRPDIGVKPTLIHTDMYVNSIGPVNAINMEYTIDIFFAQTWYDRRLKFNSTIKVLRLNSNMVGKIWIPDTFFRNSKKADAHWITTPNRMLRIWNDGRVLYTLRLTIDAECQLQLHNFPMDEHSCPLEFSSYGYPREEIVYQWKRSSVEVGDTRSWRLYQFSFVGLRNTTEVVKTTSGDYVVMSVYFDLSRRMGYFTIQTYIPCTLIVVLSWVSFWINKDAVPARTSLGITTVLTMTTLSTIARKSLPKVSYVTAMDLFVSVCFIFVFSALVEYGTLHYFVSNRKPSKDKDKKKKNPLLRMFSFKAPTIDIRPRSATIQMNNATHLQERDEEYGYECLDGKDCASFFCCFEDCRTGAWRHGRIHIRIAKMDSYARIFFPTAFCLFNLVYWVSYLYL

[2] = target: human recombinant GABAA receptor α2β2γ2 (Homo sapiens, UniProt P18507+P47869); assay: Two-electrode voltage clamp in Xenopus oocytes, α2β2γ2; assay type: cell-based; settings: for Function relative efficacy, normalized toward chlordiazepoxide (10 µmol/L): Padsevonil 10 µmol/L, GABA EC20, TEVC, α2β2γ2
human recombinant GABAA receptor α2β2γ2, sequence (P47869 29-451): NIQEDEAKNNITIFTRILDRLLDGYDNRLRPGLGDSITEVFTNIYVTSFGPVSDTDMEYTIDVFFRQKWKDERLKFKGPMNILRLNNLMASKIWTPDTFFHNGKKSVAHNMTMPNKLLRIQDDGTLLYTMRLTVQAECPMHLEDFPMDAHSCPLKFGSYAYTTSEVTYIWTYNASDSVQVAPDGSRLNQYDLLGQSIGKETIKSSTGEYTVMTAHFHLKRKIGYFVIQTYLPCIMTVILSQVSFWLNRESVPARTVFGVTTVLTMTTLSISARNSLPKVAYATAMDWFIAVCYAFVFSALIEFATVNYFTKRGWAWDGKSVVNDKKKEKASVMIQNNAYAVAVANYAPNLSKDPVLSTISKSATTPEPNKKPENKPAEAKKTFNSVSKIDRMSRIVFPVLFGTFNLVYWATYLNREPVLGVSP
human recombinant GABAA receptor α2β2γ2, sequence (P47870 25-512 partner limits assumed): as the sequence (P47870 25-512 partner limits assumed) above
human recombinant GABAA receptor α2β2γ2, sequence (P18507 40-475): as the sequence (P18507 40-475) above

[3] = target: human recombinant GABAA receptor α5β2γ2 (Homo sapiens, UniProt P18507+P31644); assay: Two-electrode voltage clamp in Xenopus oocytes, α5β2γ2; assay type: cell-based; settings: for Function relative efficacy, normalized toward chlordiazepoxide (10 µmol/L): Padsevonil 10 µmol/L, GABA EC20, TEVC, α5β2γ2
human recombinant GABAA receptor α5β2γ2, sequence (P31644 32-462): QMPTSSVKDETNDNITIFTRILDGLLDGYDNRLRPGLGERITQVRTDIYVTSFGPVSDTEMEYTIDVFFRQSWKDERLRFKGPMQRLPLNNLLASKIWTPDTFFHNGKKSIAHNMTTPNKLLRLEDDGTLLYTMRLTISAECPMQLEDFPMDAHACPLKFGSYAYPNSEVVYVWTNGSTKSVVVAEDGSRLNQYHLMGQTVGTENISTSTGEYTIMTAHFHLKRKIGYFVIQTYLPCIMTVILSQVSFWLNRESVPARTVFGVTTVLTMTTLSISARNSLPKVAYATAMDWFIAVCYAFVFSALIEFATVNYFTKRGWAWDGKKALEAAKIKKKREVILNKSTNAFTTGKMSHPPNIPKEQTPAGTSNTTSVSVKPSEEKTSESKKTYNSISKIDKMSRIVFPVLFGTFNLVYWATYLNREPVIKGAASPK
human recombinant GABAA receptor α5β2γ2, sequence (P47870 25-512 partner limits assumed): as the sequence (P47870 25-512 partner limits assumed) above
human recombinant GABAA receptor α5β2γ2, sequence (P18507 40-475): as the sequence (P18507 40-475) above
Method in brief: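 Human α5β2γ2 receptors expressed in oocytes. GABA (EC₂₀) was applied twice for 20 s, 6 min apart, as control. Test compound (1 nmol/L–30 µmol/L) was preincubated 6 min, then co-applied with GABA for 20 s. EC₅₀ came from a sigmoidal fit of data normalized to maximal potentiation. Efficacy at 10 µmol/L was normalized to chlordiazepoxide 10 µmol/L. Mean ± SEM, n = 6–26.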

SV2A [4] = settings: cited from earlier work
[5] = target: recombinant GABAARs, benzodiazepine (BZD) binding site; settings: cited from earlier work
[6] = target: B isoform of SV2 proteins; settings: cited from earlier work
[7] = tested on: treatment-resistant focal epilepsy; settings: Phase IIa proof-of-concept trial; cited from earlier work
[8] = tested on: PTZ-induced clonic seizures; settings: repeated = twice daily for 4 consecutive days; cited from earlier work
[9] = target: human recombinant GABAA receptor α1β2γ2 (Homo sapiens, UniProt P14867+P18507); assay: Two-electrode voltage clamp in Xenopus oocytes, α1β2γ2; assay type: cell-based; settings: for Function relative efficacy, normalized toward chlordiazepoxide (10 µmol/L): Padsevonil 10 µmol/L, GABA EC20, TEVC, α1β2γ2
human recombinant GABAA receptor α1β2γ2, sequence (P14867 28-456): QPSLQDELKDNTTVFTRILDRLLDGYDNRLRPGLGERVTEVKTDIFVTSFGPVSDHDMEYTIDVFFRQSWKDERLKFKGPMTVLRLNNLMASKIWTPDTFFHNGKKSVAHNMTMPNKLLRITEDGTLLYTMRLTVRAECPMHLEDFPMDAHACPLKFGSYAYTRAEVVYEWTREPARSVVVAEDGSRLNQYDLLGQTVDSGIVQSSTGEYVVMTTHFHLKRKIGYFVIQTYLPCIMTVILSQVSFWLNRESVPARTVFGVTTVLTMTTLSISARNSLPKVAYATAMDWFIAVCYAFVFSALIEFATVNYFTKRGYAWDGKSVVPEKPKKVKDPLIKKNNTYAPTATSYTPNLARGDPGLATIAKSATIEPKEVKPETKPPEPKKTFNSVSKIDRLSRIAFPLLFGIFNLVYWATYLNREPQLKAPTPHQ
human recombinant GABAA receptor α1β2γ2, sequence (P47870 25-512 partner limits assumed): as the sequence (P47870 25-512 partner limits assumed) above
human recombinant GABAA receptor α1β2γ2, sequence (P18507 40-475): as the sequence (P18507 40-475) above

[10] = target: C isoform of SV2 proteins; settings: cited from earlier work
[11] = target: recombinant human GABAARs (α1β2γ2) (Homo sapiens, UniProt P14867+P18507); assay type: cell-based; settings: for Function relative efficacy, normalized toward zolpidem (1 µmol/L): Padsevonil 10 µmol/L; for Cl− currents evoked in the absence of GABA: no GABA, concentrations up to 30 µmol/L
recombinant human GABAARs (α1β2γ2), sequence (P14867 28-456): as the sequence (P14867 28-456) above
recombinant human GABAARs (α1β2γ2), sequence (P47870 25-512 partner limits assumed): as the sequence (P47870 25-512 partner limits assumed) above
recombinant human GABAARs (α1β2γ2), sequence (P18507 40-475): as the sequence (P18507 40-475) above

SV2A [12] = settings: cited from earlier work; remark: listed apart in the source
[13] = tested on: native GABAARs in cultured rat primary cortical neurons; assay type: cell-based; settings: manual patch clamp, rat primary neuronal cultures, GABA at EC20 as printed
[14] = target: human recombinant GABAA receptor α4β2γ2 (Homo sapiens, UniProt P18507+P48169); assay: Two-electrode voltage clamp in Xenopus oocytes, α4β2γ2; assay type: cell-based; settings: TEVC; for Potentiation of the GABA (EC20) response on α4β2γ2 receptors: oocytes, Padsevonil 10 and 30 µmol/L, Ro 15-4513 1 µmol/L
human recombinant GABAA receptor α4β2γ2, sequence (P48169 36-554): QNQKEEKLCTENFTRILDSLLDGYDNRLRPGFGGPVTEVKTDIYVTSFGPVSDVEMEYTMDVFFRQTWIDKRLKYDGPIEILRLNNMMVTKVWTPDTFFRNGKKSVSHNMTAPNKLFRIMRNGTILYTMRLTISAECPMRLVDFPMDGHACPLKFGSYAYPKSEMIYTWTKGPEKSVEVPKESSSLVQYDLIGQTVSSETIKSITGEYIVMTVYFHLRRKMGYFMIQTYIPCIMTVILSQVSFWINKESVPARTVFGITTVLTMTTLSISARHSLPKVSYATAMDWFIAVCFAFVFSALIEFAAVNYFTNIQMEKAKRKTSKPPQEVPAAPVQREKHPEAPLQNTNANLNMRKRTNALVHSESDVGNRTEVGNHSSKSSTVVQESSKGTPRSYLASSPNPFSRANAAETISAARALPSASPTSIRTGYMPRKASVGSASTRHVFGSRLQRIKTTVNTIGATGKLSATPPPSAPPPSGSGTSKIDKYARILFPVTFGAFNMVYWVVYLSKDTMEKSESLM
human recombinant GABAA receptor α4β2γ2, sequence (P47870 25-512 partner limits assumed): as the sequence (P47870 25-512 partner limits assumed) above
human recombinant GABAA receptor α4β2γ2, sequence (P18507 40-475): as the sequence (P18507 40-475) above
Method in brief: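 Human recombinant receptors expressed in Xenopus oocytes; automated two-electrode voltage clamp at −60 mV in frog Ringer (115 mM NaCl, 2.5 mM KCl, 1.8 mM CaCl₂, 10 mM HEPES, pH 7.2). Two 20 s GABA (EC₂₀) control applications 6 min apart; test compound pre-incubated 6 min, then co-applied with GABA for 20 s. Potentiation is I(GABA+drug)/I(GABA); EC50 from sigmoidal nonlinear fit.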

COCc1c(C(=O)OC(C)C)ncc2[nH]c3ccc(OCc4ccccc4)cc3c12 [Abecarnil]
Clinical efficacy / tolerance development (photosensitive epilepsy): without development of tolerance

CN1C(=O)CC(=O)N(c2ccccc2)c2cc(Cl)ccc21 [Clobazam]
Seizure control / tolerance development (Lennox–Gastaut syndrome): sustained seizure control

COCc1nn2c(CN3C[C@@H](CC(F)(F)Cl)CC3=O)c(C(F)(F)F)nc2s1 [Padsevonil, (4R)‐4‐(2‐chloro‐2,2‐difluoroethyl)‐1‐{[2‐(methoxymethyl)‐6‐(trifluoromethyl)imidazo[2,1‐b][1,3,4]thiadiazol‐5‐yl]methyl}pyrrolidin‐2‐one]
BZD site occupancy ED50 (BZD site of GABAARs; in vivo, mice): 36 mg/kg
Occupancy on GABAARs at doses highly active in models of drug-resistant epilepsy (BZD site of GABAARs; nonclinical studies): < 20%
EC50 [1]: 2090 ± 227 nM
Function relative efficacy, normalized toward chlordiazepoxide (10 µmol/L) [1]: 56 ± 6 (n = 18) ^b %
Function relative efficacy, normalized toward chlordiazepoxide (10 µmol/L) ([1]; listed as padsevonil): 56%
EC50 [2]: 1740 ± 258 nM
Function relative efficacy, normalized toward chlordiazepoxide (10 µmol/L) [2]: 26 ± 4 (n = 13) ^b %
Function relative efficacy, normalized toward chlordiazepoxide (10 µmol/L) ([2]; listed as padsevonil): 26%
EC50 [3]: 281 ± 73 nM
Function relative efficacy, normalized toward chlordiazepoxide (10 µmol/L) [3]: 41 ± 10 (n = 10) ^b %
Function relative efficacy, normalized toward chlordiazepoxide (10 µmol/L) ([3]; listed as padsevonil): 41%
SV2A occupancy ED50 (SV2A [4]; in vivo, mice): 0.2 mg/kg
SV2A occupancy at doses highly active in models of drug-resistant epilepsy (SV2A [4]; nonclinical studies): > 95%
pKi benzodiazepine (BZD) binding site [5]: 6.4
pKi SV2B [6]: 7.9
Clinical efficacy [7]: robust efficacy
Tolerance: increase of PTZ seizure threshold after acute versus repeated dosing [8]: tolerance was not developed
EC50 [9]: 295 nM
Function relative efficacy, normalized toward chlordiazepoxide (10 µmol/L) [9]: 60 ± 6%
Function relative efficacy, normalized toward chlordiazepoxide (10 µmol/L) ([9]; listed as padsevonil): 60%
Higher potency for receptors with α1 or α5 subunits than for those with α2 or α3 subunits ([9]; TEVC, oocytes, α1/α5 versus α2/α3): approximately sixfold
pKi SV2C [10]: 8.5
EC50 [11]: 138 ± 29 nM
Effect on maximal activation of the receptor ([11]; GABA 30 µmol/L (EC90), data not shown): does not overstimulate the receptor
Potentiation of the GABA (agonist) response ([11]; GABA at EC20 set to 100%, patch clamp, human α1β2γ2 in CHO): 167%
Function relative efficacy, normalized toward zolpidem (1 µmol/L) ([11]; GABA EC20, patch clamp, same cell): 41 ± 4%
Function relative efficacy, normalized toward zolpidem (1 µmol/L) ([11]; GABA EC20, patch clamp, same cell, listed as padsevonil): 41%
Relative efficacy, GABA EC20 response as % of that of zolpidem (1 µmol/L) ([11]; Padsevonil 30 µmol/L, GABA EC20, patch clamp, same cell): 35%
Cl− currents evoked in the absence of GABA [11]: did not elicit
Cl− currents evoked in the absence of GABA ([11]; listed as padsevonil): did not evoke
Dissociation kinetics from SV2A (SV2A [12]; compared with LEV and BRV): significantly slower dissociation kinetics
Affinity for SV2A relative to LEV (SV2A [12]; radioligand displacement): ~2000 fold
Affinity for SV2A relative to brivaracetam (BRV) (SV2A [12]; radioligand displacement): approximately 100 fold
pKi SV2A (SV2A [12]; radioligand displacement): 8.5
pEC50, potentiation of neuronal GABAAR activity [13]: 6.68
Potentiation of the GABA (EC20) response on α4β2γ2 receptors [14]: did not potentiate; also recorded: does not activate
Potentiation of the GABA (EC20) response on α4β2γ2 receptors ([14]; listed as padsevonil): no activity was observed
Function EC50, potentiation of GABA EC20 ([14]; α4β2γ2 in Xenopus oocytes): No potentiation

CCOC(=O)c1ncn2c1CN(C)C(=O)c1cc(N=[N+]=[N-])ccc1-2 [Ro 15‐4513, reference compound]
Potentiation of the GABA (EC20) response on α4β2γ2 receptors [14]: potentiated

Cc1ccc(-c2nc3ccc(C)cn3c2CC(=O)N(C)C)cc1 [zolpidem, Zolpidem, reference compound]
Potentiation of the GABA (EC20) response on α4β2γ2 receptors [14]: insensitive
